Experiments:
[1] = melting temperature; fluorescence melt of hairpins on a sequencing array, two-state fit, raised by 9.35 °C to match UV melts; details: sodium 0.088 M
In short: (§1)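 Folding enthalpy and melting temperature come from bootstrapped two-state fits to Cy3 fluorescence of library hairpins carrying annealed Cy3 and quencher oligos on a sequenced MiSeq flow cell. Imaging was done in 50 mM Na-HEPES pH 8.0, 25 mM NaCl, stepping by 2.5 °C up to 60 °C, and signals were normalised to pre-quench Cy3 and to control constructs. Results of four replicates were combined by inverse variance, and fitted temperatures were raised by 9.35 °C to match UV melts.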

[2] = folding enthalpy; higher = less favourable; fluorescence melt of hairpins on a sequencing array, two-state fit; details: sodium 0.088 M
In short: as §1

GGTCTACGAAAGTACACC (((.(((....))).)))
Tm [1]: 35.8 °C
folding enthalpy [2]: -22 kcal/mol

GGTCTACGAAAGTATACC (((.(((....))).)))
Tm [1]: 42.2 °C
folding enthalpy [2]: -35.5 kcal/mol

GGTCTCACGAAAGTGACC (((..(((....))))))
Tm [1]: 37.9 °C
folding enthalpy [2]: -14.5 kcal/mol

GGTCTCGAAAGAGAACC ((((((....))).)))
Tm [1]: 50 °C
folding enthalpy [2]: -19 kcal/mol

GGTCTCGAAAGAGCGACC ((((((....)))..)))
Tm [1]: 37.3 °C
folding enthalpy [2]: -18.1 kcal/mol

GGTCTCGAAAGAGGACC ((((((....))).)))
Tm [1]: 49.5 °C
folding enthalpy [2]: -28.3 kcal/mol

GGTCTCGAAAGAGTACC ((((((....))).)))
Tm [1]: 46.8 °C
folding enthalpy [2]: -24.3 kcal/mol

GGTCTCGAAAGAGTTACC ((((((....)))..)))
Tm [1]: 32.3 °C
folding enthalpy [2]: -17.3 kcal/mol

GGTCTCGCGAAAGCGACC (((..(((....))))))
Tm [1]: 33.2 °C
folding enthalpy [2]: -9.72 kcal/mol

GGTCTGACGAAAGTCACC (((..(((....))))))
Tm [1]: 27.8 °C
folding enthalpy [2]: -10.4 kcal/mol

GGTCTGCCGAAAGGCACC (((..(((....))))))
Tm [1]: 28.8 °C
folding enthalpy [2]: -6.75 kcal/mol

GGTCTGGGAAACCAGACC (((((((....)))))))
Tm [1]: 67.7 °C
folding enthalpy [2]: -47.2 kcal/mol

GGTCTGGGAAACCAGGCC ((.((((....)))).))
Tm [1]: 56.9 °C
folding enthalpy [2]: -47.6 kcal/mol

GGTCTGGGAAACCAGGTC (..((((....))))..)
Tm [1]: 34.9 °C
folding enthalpy [2]: -14.3 kcal/mol

GGTCTGGGAAACCGGATC (.((.((....)).)).)
Tm [1]: 40 °C
folding enthalpy [2]: -23.2 kcal/mol

GGTCTGGGAAACTGGACC ((((..(....)..))))
Tm [1]: 45.1 °C
folding enthalpy [2]: -31.1 kcal/mol

GGTCTTACGAAAGTAACC (((..(((....))))))
Tm [1]: 25.7 °C
folding enthalpy [2]: -10.7 kcal/mol

GGTCTTCCGAAAGGAACC (((..(((....))))))
Tm [1]: 26.5 °C
folding enthalpy [2]: -10.5 kcal/mol

GGTCTTGGAAACAAGATC (.(((((....))))).)
Tm [1]: 44.5 °C
folding enthalpy [2]: -25.7 kcal/mol

GGTGAAACGAAAGTTACC (((..(((....))))))
Tm [1]: 30.5 °C
folding enthalpy [2]: -18 kcal/mol

GGTGAACCGAAAGGTACC (((..(((....))))))
Tm [1]: 37.8 °C
folding enthalpy [2]: -18 kcal/mol

GGTGAACGAAAGTTGACC (((.(((....))).)))
Tm [1]: 48.9 °C
folding enthalpy [2]: -30.4 kcal/mol

GGTGAAGGAAACTCCACC ((((.((....)).))))
Tm [1]: 39 °C
folding enthalpy [2]: -31.3 kcal/mol

GGTGAAGGAAACTTTGCC ((..(((....)))..))
Tm [1]: 34.6 °C
folding enthalpy [2]: -25.4 kcal/mol

GGTGACGGAAACACCACC ((((..(....)..))))
Tm [1]: 34.5 °C
folding enthalpy [2]: -20 kcal/mol

GGTGACGGAAACGTCGCC ((.((((....)))).))
Tm [1]: 64.6 °C
folding enthalpy [2]: -34 kcal/mol

GGTGACTCGAAAGAGACC (((..(((....))))))
Tm [1]: 33 °C
folding enthalpy [2]: -16.5 kcal/mol

GGTGAGACGAAAGTCACC (((..(((....))))))
Tm [1]: 46.8 °C
folding enthalpy [2]: -17.1 kcal/mol

GGTGAGCGAAAGCTAACC (((.(((....))).)))
Tm [1]: 55.5 °C
folding enthalpy [2]: -33.3 kcal/mol

GGTGAGGAAACTCACC ((((((....))))))
Tm [1]: 61.6 °C
folding enthalpy [2]: -35 kcal/mol

GGTGAGGCGAAAGCCACC (((..(((....))))))
Tm [1]: 51.7 °C
folding enthalpy [2]: -16.1 kcal/mol

GGTGAGGGAAACCTCACC (((((((....)))))))
Tm [1]: 67.5 °C
folding enthalpy [2]: -43.2 kcal/mol

GGTGAGGGAAACCTTACC (((.(((....))).)))
Tm [1]: 46.6 °C
folding enthalpy [2]: -33.9 kcal/mol

GGTGAGGGAAACCTTGCC ((..(((....)))..))
Tm [1]: 41.8 °C
folding enthalpy [2]: -21.7 kcal/mol

GGTGATCGAAAGATTACC (((.(((....))).)))
Tm [1]: 51.1 °C
folding enthalpy [2]: -46.1 kcal/mol

GGTGATGGAAACACCACC ((((.((....)).))))
Tm [1]: 46.6 °C
folding enthalpy [2]: -23.8 kcal/mol

GGTGATGGAAACATCGTC (..((((....))))..)
Tm [1]: 32.9 °C
folding enthalpy [2]: -18.1 kcal/mol

GGTGCACGAAAGTGGACC (((.(((....))).)))
Tm [1]: 65.7 °C
folding enthalpy [2]: -38.1 kcal/mol

GGTGCAGCGAAAGCTACC (((..(((....))))))
Tm [1]: 39.1 °C
folding enthalpy [2]: -13.6 kcal/mol

GGTGCAGGAAACCACACC ((((..(....)..))))
Tm [1]: 34.9 °C
folding enthalpy [2]: -21.4 kcal/mol

GGTGCATCGAAAGATACC (((..(((....))))))
Tm [1]: 27.9 °C
folding enthalpy [2]: -10.2 kcal/mol

GGTGCCGAAAGGCAGACC ((((((....)))..)))
Tm [1]: 52.2 °C
folding enthalpy [2]: -12.1 kcal/mol

GGTGCCGAAAGGCTCACC ((((((....)))..)))
Tm [1]: 46.3 °C
folding enthalpy [2]: -11.6 kcal/mol

GGTGCCGAAAGGCTTACC ((((((....)))..)))
Tm [1]: 44.1 °C
folding enthalpy [2]: -13.7 kcal/mol

GGTGCGCGAAAGCGACC (((.(((....))))))
Tm [1]: 56.7 °C
folding enthalpy [2]: -15.3 kcal/mol

GGTGCGGGAAACCGCGTC (..((((....))))..)
Tm [1]: 44.1 °C
folding enthalpy [2]: -11.5 kcal/mol

GGTGCGGGAAACTGCGCC ((.((.(....).)).))
Tm [1]: 52.7 °C
folding enthalpy [2]: -49.1 kcal/mol

GGTGCTGGAAACAGCATC (.(((((....))))).)
Tm [1]: 54.1 °C
folding enthalpy [2]: -30.3 kcal/mol

GGTGGAGGAAACTCCATC (.(((((....))))).)
Tm [1]: 49.4 °C
folding enthalpy [2]: -26.6 kcal/mol

GGTGGAGGAAACTCCGTC (..((((....))))..)
Tm [1]: 37.8 °C
folding enthalpy [2]: -15.4 kcal/mol

GGTGGAGGAAACTCTGCC ((..(((....)))..))
Tm [1]: 42 °C
folding enthalpy [2]: -27 kcal/mol

GGTGGAGGAAACTTCACC ((((.((....)).))))
Tm [1]: 50.1 °C
folding enthalpy [2]: -33.4 kcal/mol

GGTGGCACGAAAGTGACC (((..(((....))))))
Tm [1]: 45.6 °C
folding enthalpy [2]: -15.5 kcal/mol

GGTGGCGAAAGCCCGACC ((((((....)))..)))
Tm [1]: 41.5 °C
folding enthalpy [2]: -12.8 kcal/mol

GGTGGCGAAAGCCGAACC ((((((....)))..)))
Tm [1]: 45.3 °C
folding enthalpy [2]: -14.9 kcal/mol

GGTGGCGGAAACGCTGCC ((..(((....)))..))
Tm [1]: 54.5 °C
folding enthalpy [2]: -31.8 kcal/mol

GGTGGGGGAAACTCCACC (((((.(....).)))))
Tm [1]: 56.4 °C
folding enthalpy [2]: -45.9 kcal/mol

GGTGGTGCGAAAGCAACC (((..(((....))))))
Tm [1]: 53.3 °C
folding enthalpy [2]: -15.4 kcal/mol

GGTGGTGGAAACATCACC ((((.((....)).))))
Tm [1]: 52.3 °C
folding enthalpy [2]: -41.3 kcal/mol

GGTGGTGGAAACATCGCC ((.(.((....)).).))
Tm [1]: 44.6 °C
folding enthalpy [2]: -27.4 kcal/mol

GGTGGTTCGAAAGAAACC (((..(((....))))))
Tm [1]: 41.5 °C
folding enthalpy [2]: -20.4 kcal/mol

GGTGTACGAAAGTATACC (((.(((....))).)))
Tm [1]: 53.3 °C
folding enthalpy [2]: -47.6 kcal/mol

GGTGTAGAAATACACC ((((((....))))))
Tm [1]: 53.7 °C
folding enthalpy [2]: -29.6 kcal/mol

GGTGTAGGAAACTACATC (.(((((....))))).)
Tm [1]: 42.2 °C
folding enthalpy [2]: -27.4 kcal/mol

GGTGTAGGAAACTATGCC ((..(((....)))..))
Tm [1]: 35.7 °C
folding enthalpy [2]: -32.3 kcal/mol

GGTGTCCGAAAGGAAACC (((.(((....))).)))
Tm [1]: 52.7 °C
folding enthalpy [2]: -27.9 kcal/mol

GGTGTCGAAAGACCCACC ((((((....)))..)))
Tm [1]: 45.1 °C
folding enthalpy [2]: -12.1 kcal/mol

GGTGTCGGAAACGACGCC ((.((((....)))).))
Tm [1]: 64.5 °C
folding enthalpy [2]: -28.6 kcal/mol

GGTGTCGGAAACGATGCC ((..(((....)))..))
Tm [1]: 49.4 °C
folding enthalpy [2]: -26.7 kcal/mol

GGTGTGGGAAACTGCACC ((((..(....)..))))
Tm [1]: 47.7 °C
folding enthalpy [2]: -26.3 kcal/mol

GGTGTTCGAAAGAAACC (((.(((....))))))
Tm [1]: 34.1 °C
folding enthalpy [2]: -14.1 kcal/mol

GGTGTTGGAAACAACACC (((((((....)))))))
Tm [1]: 66.5 °C
folding enthalpy [2]: -38.4 kcal/mol

GGTGTTGGAAACAGCACC ((((.((....)).))))
Tm [1]: 51.8 °C
folding enthalpy [2]: -37.1 kcal/mol

GGTGTTTCGAAAGAAACC (((..(((....))))))
Tm [1]: 42.5 °C
folding enthalpy [2]: -13.2 kcal/mol

GGTTAAGGAAACTTAATC (.(((((....))))).)
Tm [1]: 31.7 °C
folding enthalpy [2]: -21.7 kcal/mol

GGTTACGAAAGTAGTACC ((((((....)))..)))
Tm [1]: 34.8 °C
folding enthalpy [2]: -14.8 kcal/mol

GGTTACGAAAGTATCACC ((((((....)))..)))
Tm [1]: 28.2 °C
folding enthalpy [2]: -12.5 kcal/mol

GGTTAGAAATAACC (((((....)))))
Tm [1]: 40 °C
folding enthalpy [2]: -16.4 kcal/mol

GGTTAGGAAACTAACC ((((((....))))))
Tm [1]: 52.3 °C
folding enthalpy [2]: -35.6 kcal/mol

GGTTAGGGAAACCTAGCC ((.((((....)))).))
Tm [1]: 46.3 °C
folding enthalpy [2]: -27.2 kcal/mol

GGTTATCGAAAGATACC (((.(((....))))))
Tm [1]: 43.1 °C
folding enthalpy [2]: -25 kcal/mol

GGTTATCGAAAGATCACC (((.(((....))).)))
Tm [1]: 42.3 °C
folding enthalpy [2]: -30.4 kcal/mol

GGTTCACGAAAGTGGACC (((.(((....))).)))
Tm [1]: 63 °C
folding enthalpy [2]: -38 kcal/mol

GGTTCAGAAATGAACC ((((((....))))))
Tm [1]: 54.6 °C
folding enthalpy [2]: -38.8 kcal/mol

GGTTCAGCGAAAGCTACC (((..(((....))))))
Tm [1]: 32.7 °C
folding enthalpy [2]: -16 kcal/mol

GGTTCAGGAAACTAAACC ((((.((....)).))))
Tm [1]: 28.6 °C
folding enthalpy [2]: -15.3 kcal/mol

GGTTCCCGAAAGGGACC (((.(((....))))))
Tm [1]: 59.9 °C
folding enthalpy [2]: -23 kcal/mol

GGTTCCGAAAGGAAAACC ((((((....)))..)))
Tm [1]: 43.6 °C
folding enthalpy [2]: -18.5 kcal/mol

GGTTCCGAAAGGAAACC ((((((....))).)))
Tm [1]: 53.7 °C
folding enthalpy [2]: -25.9 kcal/mol

GGTTCCGAAAGGAAGACC ((((((....)))..)))
Tm [1]: 42.1 °C
folding enthalpy [2]: -15.1 kcal/mol

GGTTCCGAAAGGACAACC ((((((....)))..)))
Tm [1]: 36.7 °C
folding enthalpy [2]: -19.9 kcal/mol
